According to paper PMC7394584 (OncoTargets and therapy, 2020):

Tests used:
[1] = test system: MHCC97-H cells' subcutaneous tumor; experiment: Nude mice subcutaneous tumor model; type: in vivo; conditions: oral; for Tumor Volumes IC50 Values, Solvent control / Tumor Weights IC50 Values, Solvent control / Tumor Volumes IC50 Values, Compound 4 / Tumor Weights IC50 Values, Compound 4: every 2 days, 30 days; for Tumor Volumes IC50 Values, Solvent control / Tumor Weights IC50 Values, Solvent control: agent alone; for Tumor Volumes IC50 Values, Compound 4 / Tumor Weights IC50 Values, Compound 4: agent combined with compound 4 (1 mg/kg)
How it was run: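 MHCC97-H cells injected subcutaneously into 4–5-week-old nude mice. Dosing started 4–5 days later as oral liquids formulated with PEG and Tween 80, given orally every 2 days (15 doses over 30 days). Test compound at 1 mg/kg; sorafenib at 0.5 or 2 mg/kg. Tumours then excised. Volume = length × width²/2; weight measured on a balance. Inhibitory rates calculated from volume and weight.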

phospho-p70S6K (Thr389) = experiment: Western blot, phosphorylation of P70S6K1; type: cell-based, human; conditions: MHCC97-H cells; for phosphorylation of P70S6K1 (Western blot): 1 μmol/L
phospho-AKT = experiment: Western blot, phosphorylation of AKT; type: cell-based, human; conditions: MHCC97-H cells; for phosphorylation of AKT (Western blot): 1 μmol/L
How it was run: (§1)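 MHCC97-H cells (5 × 10^6 per 75T flask) pretreated 12 h with solvent, test compound or reference pathway inhibitors, each at 1 μmol/L, then incubated 24 h. RIPA lysates quantified by BCA; 40 μg protein run on 10–12% SDS-PAGE. Blocking in 5% skim milk/TBS-0.1% Tween-20; rabbit primary antibodies (1:1000, 4°C) against phospho-p70S6K Thr389, phospho-AKT Ser473/Thr308, phospho-ERK and total proteins; β-actin loading control.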

phospho-ERK = experiment: Western blot, phosphorylation of ERK; type: cell-based, human; conditions: MHCC97-H cells, 1 μmol/L
How it was run: as §1

MHCC97-H cells = experiment: MTT cell-survival examination; type: cell-based; conditions: compound 4 at 0.03 μmol/L (30 nmol/L)
How it was run: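 MHCC97-H seeded at 5 × 10^3 cells/well in DMEM + 10% FBS, 37°C, 5% CO2, 24 h. MTT read at OD 490 nm; inhibition = (control − treated)/control × 100%; IC50 calculated from inhibitory rates.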

advanced HCC patients = experiment: Clinical outcome of sorafenib treatment by mTOR mRNA expression; type: in vivo, human; conditions: sorafenib-treated advanced HCC patients
[2] = stated in introduction, no reference given; cited from earlier work

COc1cc2c(Oc3ccc4[nH]c(C)cc4c3F)ccnc2cc1OCC1(N)CC1 [Anlotinib]
Tumor Volumes IC50 Values, Solvent control [1]: 1.70 ± 0.54 mg/kg | Tumor Weights IC50 Values, Solvent control [1]: 1.60 ± 0.71 mg/kg | Tumor Volumes IC50 Values, Compound 4 [1]: 0.44 ± 0.23 mg/kg | Tumor Weights IC50 Values, Compound 4 [1]: 0.42 ± 0.07 mg/kg

N#CC1(c2ccc(NC(=O)c3cccnc3NCc3ccncc3)cc2)CCCC1 [Apatinib]
Tumor Volumes IC50 Values, Solvent control [1]: 1.95 ± 0.55 mg/kg | Tumor Weights IC50 Values, Solvent control [1]: 1.65 ± 0.09 mg/kg | Tumor Volumes IC50 Values, Compound 4 [1]: 0.53 ± 0.20 mg/kg | Tumor Weights IC50 Values, Compound 4 [1]: 0.59 ± 0.07 mg/kg

C[C@@H]1CCN(C(=O)CC#N)C[C@@H]1N(C)c1ncnc2[nH]ccc12 [CP690550]
phosphorylation of P70S6K1 (Western blot) (phospho-p70S6K (Thr389)): does not affect | phosphorylation of AKT (Western blot) (phospho-AKT): does not affect | ERK phosphorylation (Western blot) (phospho-ERK): does not affect

CC(C)(C)OC(=O)Nc1ccc(-c2nc(N3CCOCC3)c3ncn(CCC4OCCO4)c3n2)cc1 [Compound 4, tert-butyl (4-(9-(2-(1,3-dioxolan-2-yl)ethyl)-6-morpholino-9H-purin-2-yl)phenyl)carbamate]
cytotoxicity on MHCC97-H cells (MHCC97-H cells): no obvious cytotoxicity | inhibitory activity on mTORC1 (phospho-p70S6K1, Western blot) (phospho-p70S6K (Thr389)): definite inhibitory effect | phosphorylation of P70S6K1 (Western blot) (phospho-p70S6K (Thr389)): only inhibited the phosphorylation of P70S6K1 | inhibition of activation of mTOR kinase (phosphorylation of P70S6K1) in cells (phospho-p70S6K (Thr389); compound 4 at 0.03 μmol/L (30 nmol/L)): significantly inhibited the activation of mTOR | inhibitory activity on mTORC2 (phospho-AKT SER473, Western blot) (phospho-AKT): weaker than that on mTORC1 | phosphorylation of AKT (Western blot) (phospho-AKT): did not affect PI3K or AKT | ERK phosphorylation (Western blot) (phospho-ERK): did not show a significant inhibitory effect | MHCC97-H cells' subcutaneous growth ([1]; compound 4 alone at 1 mg/kg): without significantly affecting | activation of mTOR in vivo ([1]; compound 4 at 1 mg/kg): significantly inhibited the activation of mTOR

CC(C)(C)c1nc(-c2cccc(NS(=O)(=O)c3c(F)cccc3F)c2F)c(-c2ccnc(N)n2)s1 [GSK2118436]
ERK phosphorylation (Western blot) (phospho-ERK): significantly inhibited ERK phosphorylation

O=c1cc(N2CCOCC2)oc2c(-c3ccccc3)cccc12 [LY294002]
phosphorylation of P70S6K1 (Western blot) (phospho-p70S6K (Thr389)): significantly inhibited | phosphorylation of AKT (Western blot) (phospho-AKT): significantly inhibited

COc1cc2nccc(Oc3ccc(NC(=O)NC4CC4)c(Cl)c3)c2cc1C(N)=O [Lenvatinib]
Tumor Volumes IC50 Values, Solvent control [1]: 0.70 ± 0.25 mg/kg | Tumor Weights IC50 Values, Solvent control [1]: 0.78 ± 0.58 mg/kg | Tumor Volumes IC50 Values, Compound 4 [1]: 0.10 ± 0.05 mg/kg | Tumor Weights IC50 Values, Compound 4 [1]: 0.10 ± 0.01 mg/kg

CNC(=O)c1cc(Oc2ccc(NC(=O)Nc3ccc(Cl)c(C(F)(F)F)c3)c(F)c2)ccn1 [Regorafenib]
Tumor Volumes IC50 Values, Solvent control [1]: 0.92 ± 0.48 mg/kg | Tumor Weights IC50 Values, Solvent control [1]: 1.22 ± 0.72 mg/kg | Tumor Volumes IC50 Values, Compound 4 [1]: 0.43 ± 0.10 mg/kg | Tumor Weights IC50 Values, Compound 4 [1]: 0.55 ± 0.10 mg/kg

CNC(=O)c1cc(Oc2ccc(NC(=O)Nc3ccc(Cl)c(C(F)(F)F)c3)cc2)ccn1 [Sorafenib]
Tumor Volumes IC50 Values, Solvent control [1]: 1.30 ± 0.48 mg/kg | Tumor Weights IC50 Values, Solvent control [1]: 1.57 ± 0.41 mg/kg | Tumor Volumes IC50 Values, Compound 4 [1]: 0.17 ± 0.03 mg/kg | Tumor Weights IC50 Values, Compound 4 [1]: 0.15 ± 0.04 mg/kg | OS (overall survival), median (advanced HCC patients; mTOR mRNA High (n = 40)): 10.0 M | TTP (time to progress), median (advanced HCC patients; mTOR mRNA High (n = 40)): 8.0 M | OS (overall survival), median (advanced HCC patients; mTOR mRNA Low (n = 12)): 16.0 M | TTP (time to progress), median (advanced HCC patients; mTOR mRNA Low (n = 12)): 12.0 M

CO[C@H]1C[C@@H]2CC[C@@H](C)[C@@](O)(O2)C(=O)C(=O)N2CCCC[C@H]2C(=O)O[C@H]([C@H](C)C[C@@H]2CC[C@@H](OCCO)[C@H](OC)C2)CC(=O)[C@H](C)/C=C(\C)[C@@H](O)[C@@H](OC)C(=O)[C@H](C)C[C@H](C)/C=C/C=C/C=C/1C [everolimus]
logP [2]: > 6

CO[C@H]1C[C@@H]2CC[C@@H](C)[C@@](O)(O2)C(=O)C(=O)N2CCCC[C@H]2C(=O)O[C@H]([C@H](C)C[C@@H]2CC[C@@H](O)[C@H](OC)C2)CC(=O)[C@H](C)/C=C(\C)[C@@H](O)[C@@H](OC)C(=O)[C@H](C)C[C@H](C)/C=C/C=C/C=C/1C [rapamycin]
logP [2]: > 6
